Compound activity from PubChem.
iPSC survival up: enhancers of human iPSC single-cell survival | hiPSC single-cell survival, ATPlite luminescence; 100% = ROCK inhibitor wells, 0% = DMSO | AID 602274 | survival enhancement, % at 20 µM | 360,000 tested, 0.044% active; in the data active means survival enhancement above about 18%;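 further: cells exposed to compounds for 16 hours before the ATP read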
XBP1 UPR activ: adaptive UPR (XBP1) activation | activation, % at 20 µM | 330,000 tested, 0.33% active | CHO-XBP1 luciferase reporter, IRE1-XBP1 UPR activation, luminescence; percent of tunicamycin response, DMSO as zero | AID 463104;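 active means versus positive control, 20 µM dose yields 30% or more activation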
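Material: CHO-XBP1 cells stably carrying IRE1-XBP1-driven luciferase reporter / Amount: 1000 cells per well / Compound: 20 µM, 1% DMSO / Times: 6 h treatment, 37 °C / Detection: luciferase luminescence / Measure: % activation of reporter signal versus tunicamycin and DMSO controls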
H9c2 protect: myocardial damage modulation in H9c2 cells; H9c2 cardiomyocytes, H2O2 injury protection, ATPLite, 2 h; protection from H2O2 cell death, % at 20 µM; 360,000 tested, 0.63% active; AID 588492;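 active means compounds giving at least 50% protection of heart cells from peroxide-induced death in the single-dose screen, raw or plate-pattern-corrected value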
CHOP UPR activ: activators of apoptotic arm of unfolded protein response (CHOP); CHO-CHOP luciferase reporter, UPR activation, luminescence; percent of tunicamycin response over DMSO baseline; activation, % at 10 µM; 330,000 tested, 0.34% active; AID 449763;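 active means at 10 µM dose, activation of 40% or more, normalized to positive control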
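measured by = luciferase luminescence | assay system = CHO-CHOP cells, stable luciferase reporter of PERK-eIF2a-CHOP signalling | amount = 500 reporter cells seeded per well | timing = 6 h compound exposure at 37 °C after overnight seeding | controls = positive tunicamycin 10 µg/mL, negative DMSO alone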
CHOP inh: CHOP inhibition in unfolded protein response | CHO-K1 CHOP-promoter luciferase, tunicamycin-induced, 15-18 h | AID 2732 | 220,000 tested, 3.8% active | inhibition, % at 10 µM;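 active means compounds that reduced the stress-induced luciferase reporter signal by more than about 70% of percent inhibition, limit read from the data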
CHOP confirm: confirmation of CHOP induction inhibitors; shares compounds with CHOP inh; CHO-CHOP promoter luciferase reporter, tunicamycin-induced, luminescence; inhibition, % at 10 µM; 2,100 tested, 45% active; AID 504437;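 active means mean of three repeat readings of reporter signal inhibition above a set limit, cut at about 70% in these data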
Each line names hits and unclear results; the compound was inactive in the other large screens (follow-up assays come after a bar, where shown). The full list was thinned out, with hits kept by preference.

O=C(CCl)Nc1cc(-c2ccccc2)nn1-c1ccccc1	none (no result: CHOP inh) | CHOP confirm 83
CCCOC(=O)c1ccc(Oc2c(-c3ccc(OCC)cc3O)n[nH]c2C)cc1	CHOP inh 113 | CHOP confirm 118
O=C(C(=Cc1ccc(F)cc1)C(=O)c1ccccc1)c1ccccc1	none (no result: XBP1 UPR activ, CHOP UPR activ, CHOP inh)
COc1ccc(/C=C/C(=O)NC(=S)NNC(=O)c2cccnc2)cc1	CHOP inh 98 | CHOP confirm 77
CCOC(=O)c1c(-c2ccc(C)cc2)csc1NC1=NS(=O)(=O)c2ccccc21	CHOP inh 101 | CHOP confirm inactive
CCOc1ccc(N(CC(=O)Nc2cccc(Cl)c2)S(=O)(=O)c2c(C)noc2C)cc1	CHOP inh 107 | CHOP confirm 81
O=C1C(Nc2ccccc2)=C/C(=N/S(=O)(=O)c2cccs2)c2ccccc21	CHOP inh 108 (no result: XBP1 UPR activ, CHOP UPR activ) | CHOP confirm 112
CCOC(=O)[C@]12CCC=C1N(Cc1ccco1)C(=O)[C@H](CC(=O)NCCCCc1ccccc1)C2	none (no result: XBP1 UPR activ, H9c2 protect, CHOP UPR activ, CHOP inh)
Cc1cccc(/C=C/c2nc3ccccc3c(=O)[nH]2)c1	CHOP inh 102 | CHOP confirm 121
COc1cc(/C=C/CN2CCC(C(=O)NC(c3ccc(F)cc3)c3ccc4ccccc4n3)CC2)ccc1OC(C)=O (stereo not given)	none (no result: XBP1 UPR activ, CHOP UPR activ, CHOP inh)
COc1ccc(S(=O)(=O)NC(=O)C2(C)CCN2C(=O)CC2CCCC2)cc1 (stereo not given)	none (no result: XBP1 UPR activ, CHOP UPR activ, CHOP inh)
Cc1cccnc1NC(=O)c1c(O)c2ccccc2n(C)c1=O	CHOP inh 98 | CHOP confirm 100
COC(=O)c1ccccc1NC1=C/C(=N\S(=O)(=O)c2cccs2)c2ccccc2C1=O	CHOP inh 107 | CHOP confirm 109
COC/C=C/C1=CC2=CC(=O)C(C)(OC(=O)c3ccco3)C(=O)C2=CO1 (stereo not given)	none (no result: iPSC survival up, H9c2 protect)
COc1cc2c(cc1OC)C(C1C(=O)CC(C)(C)CC1=O)N(C(=O)CCl)CC2 (stereo not given)	none
NC(N)=NCCSSCCN=C(N)N	none (no result: iPSC survival up, XBP1 UPR activ, H9c2 protect, CHOP UPR activ)
Cc1ccc(-c2nnc(Cc3ccc(Cl)cc3)o2)cc1	none
CCCOc1ccc(N2C(=O)CC(SC(=NCC)Nc3cccc(F)c3)C2=O)cc1 (stereo not given)	CHOP inh 105 | CHOP confirm 108
OC(CNCCc1ccc(C(F)(F)F)cc1)COc1ccc2ccccc2c1 (stereo not given)	CHOP inh 108 | CHOP confirm 123
Cc1ccsc1CNC(=O)C1(C)CCCN1CC(C)C (stereo not given)	none (no result: XBP1 UPR activ, CHOP UPR activ, CHOP inh)
Cc1ccc(SCC(=O)Nc2ccc(-c3nc4ccccc4[nH]3)cc2)cc1	CHOP inh 102 | CHOP confirm inactive
O=C(COC(=O)CNS(=O)(=O)c1c(Cl)cccc1Cl)Nc1ccccc1Sc1ccccc1	none
CCOc1ccc2nc(-c3ccccc3)nc(SCC(=O)Nc3ncc(C)s3)c2c1	CHOP inh 98 | CHOP confirm inactive
C=CCN1C(=O)/C(=C/c2ccc(OC(C)=O)c(OCC)c2[N+](=O)[O-])SC1=S	CHOP inh 100 (no result: XBP1 UPR activ, CHOP UPR activ) | CHOP confirm 114
CC(C)(C=O)C1=CC(=O)c2ccccc2C1=O	CHOP inh 98 (no result: XBP1 UPR activ, CHOP UPR activ) | CHOP confirm inactive
COc1ccc(C(=O)C(CCCCC(CN(C)C)C(=O)c2ccc(OC)cc2)CN(C)C)cc1 (stereo not given)	none
N#Cc1c(NCCN)nc(-c2ccco2)c2c1CCCC2	CHOP inh 105 | CHOP confirm inactive
CCOC(=O)c1sc(Nc2ccccc2)nc1C	none
Cn1c(=O)[nH]c(=O)c2[nH]c(N(Cc3ccccc3)Cc3ccccc3)nc21	CHOP inh 111 | CHOP confirm 114
CCn1c(=O)c(C(=O)Nc2ncccc2C)c(O)c2ccccc21	none
Cc1sc2ncnc(N3CCCCC3C)c2c1C (stereo not given)	CHOP inh 99 | CHOP confirm 70
O=C(ONc1ccc(N=NC(=O)c2ccccc2O)cc1)c1ccccc1	CHOP inh 107 | CHOP confirm 132
COc1cccc(NC(=O)CSc2nnc(-c3cc(C)n(-c4ccccc4)c3C)o2)c1	CHOP inh 98 | CHOP confirm 85
